Most compounds without a hit are left out; they make up all but 1.2% or so of the library.
PREPL inhibitor: inhibitors of human prolyl oligopeptidase-like enzyme PREPL; recombinant PREPL, fluorescence polarization activity-based probe; inhibition, % at 5.96 µM; 320,000 tested, 0.68% active; AID 2751; in the data active = inhibition above about 43%
Target sequence (Q4J6C6 whole entry, looked up): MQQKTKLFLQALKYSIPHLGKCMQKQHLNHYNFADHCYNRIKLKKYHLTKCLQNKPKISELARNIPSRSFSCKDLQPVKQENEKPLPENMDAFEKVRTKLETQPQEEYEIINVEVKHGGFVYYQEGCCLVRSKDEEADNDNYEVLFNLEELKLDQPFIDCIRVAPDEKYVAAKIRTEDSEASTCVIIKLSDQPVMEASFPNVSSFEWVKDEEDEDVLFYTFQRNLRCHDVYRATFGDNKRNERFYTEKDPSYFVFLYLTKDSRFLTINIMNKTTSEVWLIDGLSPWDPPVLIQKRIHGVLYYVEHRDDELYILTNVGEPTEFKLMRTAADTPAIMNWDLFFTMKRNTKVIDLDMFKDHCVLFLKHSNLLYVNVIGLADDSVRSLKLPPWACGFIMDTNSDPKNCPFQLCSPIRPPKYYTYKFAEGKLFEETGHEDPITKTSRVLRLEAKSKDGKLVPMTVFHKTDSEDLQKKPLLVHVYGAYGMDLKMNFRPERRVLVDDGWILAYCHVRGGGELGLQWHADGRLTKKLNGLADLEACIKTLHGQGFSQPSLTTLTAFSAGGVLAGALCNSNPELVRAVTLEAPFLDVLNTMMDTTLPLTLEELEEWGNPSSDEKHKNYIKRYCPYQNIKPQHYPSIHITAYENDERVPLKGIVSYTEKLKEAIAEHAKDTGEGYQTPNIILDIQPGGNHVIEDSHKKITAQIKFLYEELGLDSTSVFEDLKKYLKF
ARFGAP1 inh: rat ARFGAP1 inhibition | 360,000 tested, 0.26% active | Arfgap1-stimulated ARF1 GTP hydrolysis, GDP FP detection | inhibition, % at 16.5 µM;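 active = inhibition above a per-plate limit, mean inhibition of low control wells plus 3 SD, cut at about 25% in these data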
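Material – truncated rat Arfgap1 GAP domain · Buffer or medium – HEPES-based buffer, pH 7.5 · Reagent – human ARF1(Δ1-17)-GTP substrate · Dosing – 16.5 µM single point, 1.26% DMSO · Schedule – GTP hydrolysis reaction 2 h at 25 °C · Technique – GDP detection by fluorescence polarization · Benchmarks – No-Arfgap1 wells (100%) versus DMSO full-reaction wells (0%) · Repeats – single replicate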
IDE cell activ: boosts human insulin-degrading enzyme activity in HEK cells; FAbeta-B cleavage, fluorescence polarization; 0% vehicle, 100% cell-free pure enzyme wells; activation, % at 5.96 µM; 340,000 tested, 0.073% active; AID 493087;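 active = activation above the mean of all tested compounds plus 3 SD, set per screening campaign, cut at about 17% in these data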
ASAP1 inh: blocks human ASAP1-stimulated Arf1 GTP hydrolysis | GDP FP detection | inhibition, % at 16.5 µM | 360,000 tested, 0.19% active; in the data active = inhibition above about 25%
IDE inh: inhibitors of human insulin-degrading enzyme in cells. inhibition, % at 5.59 µM. P14735. HEK cells, FAbetaB cleavage, fluorescence polarization. 320,000 tested, 0.41% active;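 active = percent inhibition above the average of all tested compounds plus 3 SD, set per screening campaign, cut at about 16% in these data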;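 note: IDE supplied by intact live HEK cells; FP after avidin binding of uncleaved biotin substrate so inhibition keeps polarization high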
ARFGAP1 confirm: confirmation of rat ARFGAP1 inhibitors | inhibition, % at 16.5 µM | 890 tested, 30% active | ARFGAP1-stimulated ARF1 GTP hydrolysis, GDP tracer FP | shares compounds with ARFGAP1 inh | AID 651608;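 active = average inhibition over triplicates above the hit cutoff set in the earlier primary screen, cut at about 25% in these data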
Numbers stand for hits; ! = a repeat was not active.

O=C(Nc1ccc(OC(F)(F)F)cc1)C1CCCN(C(=O)c2ccc(Cl)cc2)C1 (configuration not stated) was read as PREPL inhibitor inactive, ARFGAP1 inh 25, IDE cell activ inactive, ASAP1 inh inactive, IDE inh inactive and ARFGAP1 confirm inactive.
CC1=CC(=O)c2ccccc2C1=O was read as PREPL inhibitor inactive, ARFGAP1 inh 26!, IDE cell activ inactive, ASAP1 inh inactive, IDE inh inactive and ARFGAP1 confirm inactive.
`CCc1cccc(C)c1NC(=O)CSc1nnc(CCCOc2ccc(Cl)cc2Cl)n1C` gave PREPL inhibitor inactive, ARFGAP1 inh 25, IDE cell activ inactive, ASAP1 inh inactive, IDE inh inactive and ARFGAP1 confirm inactive.
Cc1cc(NC(=O)NC(=O)c2ccccc2NC(=O)CN(C)C)ccc1Oc1ncc(Br)cn1 was read as ARFGAP1 inh 30.6, IDE cell activ inactive, ASAP1 inh inactive and ARFGAP1 confirm inactive.
Screening C=C(C)C(=O)OCC(O)COc1ccc(C(C)(C)c2ccc(OCC(O)COC(=O)C(=C)C)cc2)cc1 (configuration not stated) returned PREPL inhibitor inactive, ARFGAP1 inh 32, IDE cell activ inactive, ASAP1 inh inactive, IDE inh inactive and ARFGAP1 confirm inactive.
O=c1[nH]c(CN2CCCCC2)ccc1O was read as ARFGAP1 inh inactive and ASAP1 inh inactive.
For O=C(Cc1csc(-c2ccccc2)n1)NCc1cccs1 the results were PREPL inhibitor inactive, ARFGAP1 inh inactive, IDE cell activ inactive, ASAP1 inh inactive and IDE inh inactive.
Screening O=C(Nc1cccc(-c2csc(Nc3cccc(C(F)(F)F)c3)n2)c1)c1ccccc1 returned PREPL inhibitor inactive, ARFGAP1 inh 25, IDE cell activ inactive, ASAP1 inh inactive, IDE inh inactive and ARFGAP1 confirm inactive.
Cc1cc(OCC(=O)Nc2cccnc2)c2c(C)c(C)c(=O)oc2c1 was read as PREPL inhibitor inactive, ARFGAP1 inh 29, IDE cell activ inactive, ASAP1 inh inactive, IDE inh inactive and ARFGAP1 confirm 30.
`Cc1nnc(SC(C)C(=O)Nc2c(C)n(C)n(-c3ccccc3)c2=O)n1N` (configuration not stated) gave PREPL inhibitor inactive, ARFGAP1 inh inactive, IDE cell activ inactive, ASAP1 inh inactive and IDE inh inactive.
`Cc1nc(-c2cccnc2)sc1C(=O)Nc1ccc(C(F)(F)F)cc1` gave PREPL inhibitor inactive, ARFGAP1 inh inactive, IDE cell activ inactive, ASAP1 inh inactive and IDE inh inactive.
For Cc1cc(C)n(CCNC(=O)c2cc(COc3ccc(F)cc3Cl)on2)n1 the results were PREPL inhibitor inactive, ARFGAP1 inh inactive, IDE cell activ inactive, ASAP1 inh inactive and IDE inh inactive.
For Nc1cc(N)cc(C(=O)OCC(=O)Nc2cc(S(=O)(=O)N3CCCCC3)ccc2Cl)c1 the results were PREPL inhibitor inactive, ARFGAP1 inh inactive, IDE cell activ inactive, ASAP1 inh inactive and IDE inh inactive.
For CCCCn1c(N)c(N(CCOC)C(=O)c2c(C)noc2C)c(=O)[nH]c1=O the results were PREPL inhibitor inactive, ARFGAP1 inh 25, IDE cell activ inactive, ASAP1 inh inactive, IDE inh inactive and ARFGAP1 confirm inactive.
Screening Cc1cccc2[nH]c3c(N4CCC5(CC4)OCCO5)ncnc3c12 returned PREPL inhibitor inactive, ARFGAP1 inh inactive, IDE cell activ inactive, ASAP1 inh inactive and IDE inh inactive.
O=C(NCCN1CCOCC1)c1ccccc1[N+](=O)[O-] was read as PREPL inhibitor inactive, ARFGAP1 inh inactive, IDE cell activ inactive, ASAP1 inh inactive and IDE inh inactive.
Screening O=C(NNc1ncnc2sccc12)c1ccc(Cl)cc1 returned PREPL inhibitor inactive, ARFGAP1 inh inactive, ASAP1 inh inactive and IDE inh inactive.
Screening O=C(NNC(=O)c1cccc(S(=O)(=O)N2CCN(c3ccccc3)CC2)c1)c1ccc(Cl)cc1 returned PREPL inhibitor inactive, ARFGAP1 inh 24.8, IDE cell activ inactive, ASAP1 inh inactive, IDE inh inactive and ARFGAP1 confirm inactive.
`COc1ccc(NC(=O)c2c3c(nc4ccccc24)CCN(Cc2ccccc2)C3)c(OC)c1` gave PREPL inhibitor inactive, ARFGAP1 inh 25, IDE cell activ inactive, ASAP1 inh inactive, IDE inh inactive and ARFGAP1 confirm inactive.
C[C@H](CO)N1C[C@H](C)[C@@H](CN(C)C(=O)Nc2ccc3c(c2)OCCO3)OCc2cn(nn2)CCCC1=O was read as ARFGAP1 inh inactive and ASAP1 inh inactive.
Screening COc1ccc(C(=O)N/N=C/c2cc(Br)ccc2O)cc1OC returned PREPL inhibitor inactive, ARFGAP1 inh 33, IDE cell activ inactive, ASAP1 inh inactive, IDE inh inactive and ARFGAP1 confirm 50.
`Cc1cc(C)n(C(C)CNS(=O)(=O)c2ccc(Cl)cc2)n1` (configuration not stated) gave PREPL inhibitor inactive, ARFGAP1 inh 24.7, IDE cell activ inactive, ASAP1 inh inactive, IDE inh inactive and ARFGAP1 confirm inactive.
COC(=O)C1=C(C)N(Cc2cccc(C(F)(F)F)c2)C(=NCc2ccc(C(F)(F)F)cc2)NC1c1cccc(F)c1 (configuration not stated) was read as ARFGAP1 inh 29, ASAP1 inh inactive and ARFGAP1 confirm inactive.
`COc1ccc(C(C(=O)NC(C)(C)C)N(C(=O)Cn2nnc3ccccc32)c2cccc(C(C)=O)c2)cc1O` (configuration not stated) gave PREPL inhibitor inactive, ARFGAP1 inh inactive, IDE cell activ inactive, ASAP1 inh inactive and IDE inh inactive.
`CCc1cc(C(=O)NNC(=O)CCN2CCN(c3ccccc3)CC2)sc1C` gave PREPL inhibitor inactive, ARFGAP1 inh inactive, IDE cell activ inactive, ASAP1 inh inactive and IDE inh inactive.
Screening CCCCNc1ccc(C(=O)OCCOCCOCCOCCOCCOCCOCCOCCOCCOC)cc1 returned PREPL inhibitor inactive, ARFGAP1 inh inactive, IDE cell activ inactive, ASAP1 inh inactive and IDE inh inactive.
Screening COc1ccc(CNS(=O)(=O)CCNCc2ccccc2OC)cc1 returned ARFGAP1 inh 52, IDE cell activ inactive, ASAP1 inh inactive and ARFGAP1 confirm inactive.
For COc1ccc(OC)c(-c2nnc3n2N=C(c2ccc(OC)c(OC4CCOC4)c2)CS3)c1 (configuration not stated) the results were PREPL inhibitor inactive, ARFGAP1 inh 26, IDE cell activ inactive, ASAP1 inh inactive, IDE inh inactive and ARFGAP1 confirm inactive.
For O=C(O)c1ccc(Cn2cnc3scc(-c4ccccc4)c3c2=O)cc1 the results were PREPL inhibitor inactive, ARFGAP1 inh 25, IDE cell activ inactive, ASAP1 inh inactive, IDE inh inactive and ARFGAP1 confirm inactive.
For CCCc1ccc(Oc2cn[nH]c2-c2ccc(O)c(C)c2O)cc1 the results were PREPL inhibitor inactive, ARFGAP1 inh 27, IDE cell activ inactive, ASAP1 inh inactive, IDE inh inactive and ARFGAP1 confirm 31.
COC(=O)c1c(NC(=O)C2CC=CCC2C(=O)O)sc(C(N)=O)c1C (configuration not stated) was read as PREPL inhibitor inactive, ARFGAP1 inh 25, IDE cell activ inactive, ASAP1 inh inactive, IDE inh inactive and ARFGAP1 confirm inactive.
For Cc1cccc(/C=C2/Sc3ccc(C(=O)NCCN4CCCC4)cc3NC2=O)c1 the results were PREPL inhibitor inactive, ARFGAP1 inh inactive, IDE cell activ inactive, ASAP1 inh inactive and IDE inh inactive.

High-throughput results deposited in PubChem by The Scripps Research Institute Molecular Screening Center.
